# Sampled rows, rich in hits. Any-hit rate of the full collection: about 1.5%.
# NSD2 HMT inh: blocks human histone methyltransferase NSD2; NSD2 peptide methylation, AlphaScreen, 120 min; inhibition, % at 12.5 µM; 310,000 compounds, 0.54% hits; AID 743445
# Target sequence (O96028 whole entry, looked up): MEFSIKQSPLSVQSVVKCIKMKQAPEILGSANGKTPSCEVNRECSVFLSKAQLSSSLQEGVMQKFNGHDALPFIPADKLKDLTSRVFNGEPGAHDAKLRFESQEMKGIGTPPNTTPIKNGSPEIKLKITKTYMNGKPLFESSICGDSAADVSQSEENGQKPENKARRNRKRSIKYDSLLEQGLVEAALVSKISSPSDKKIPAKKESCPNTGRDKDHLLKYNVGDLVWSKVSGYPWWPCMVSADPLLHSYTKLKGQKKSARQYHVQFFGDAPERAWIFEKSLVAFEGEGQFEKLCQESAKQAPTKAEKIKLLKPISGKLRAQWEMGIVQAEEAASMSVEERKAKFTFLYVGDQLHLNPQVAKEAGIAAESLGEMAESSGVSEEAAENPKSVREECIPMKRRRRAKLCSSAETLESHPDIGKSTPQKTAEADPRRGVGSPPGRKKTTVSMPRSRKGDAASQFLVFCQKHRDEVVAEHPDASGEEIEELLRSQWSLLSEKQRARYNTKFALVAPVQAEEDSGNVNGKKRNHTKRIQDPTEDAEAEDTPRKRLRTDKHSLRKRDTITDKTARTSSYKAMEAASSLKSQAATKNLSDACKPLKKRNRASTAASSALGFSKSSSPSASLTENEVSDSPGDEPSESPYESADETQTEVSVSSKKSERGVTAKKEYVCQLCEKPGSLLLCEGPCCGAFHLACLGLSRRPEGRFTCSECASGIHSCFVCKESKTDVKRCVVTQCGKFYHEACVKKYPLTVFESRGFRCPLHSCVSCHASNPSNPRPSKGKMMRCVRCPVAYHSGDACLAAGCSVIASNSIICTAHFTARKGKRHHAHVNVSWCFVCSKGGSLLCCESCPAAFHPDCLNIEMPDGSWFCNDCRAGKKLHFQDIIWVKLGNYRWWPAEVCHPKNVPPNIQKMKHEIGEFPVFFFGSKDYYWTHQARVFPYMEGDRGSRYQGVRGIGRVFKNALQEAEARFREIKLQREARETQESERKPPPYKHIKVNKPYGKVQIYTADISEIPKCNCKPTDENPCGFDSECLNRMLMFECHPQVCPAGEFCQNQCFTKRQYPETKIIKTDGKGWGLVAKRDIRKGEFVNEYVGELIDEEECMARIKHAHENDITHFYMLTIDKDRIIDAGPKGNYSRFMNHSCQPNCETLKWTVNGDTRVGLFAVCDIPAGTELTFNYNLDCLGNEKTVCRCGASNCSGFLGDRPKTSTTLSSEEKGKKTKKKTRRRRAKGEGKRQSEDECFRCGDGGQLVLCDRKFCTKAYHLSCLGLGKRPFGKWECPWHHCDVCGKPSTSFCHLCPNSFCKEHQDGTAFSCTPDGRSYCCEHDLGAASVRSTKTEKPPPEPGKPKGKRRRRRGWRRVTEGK
# Casp6 inh: inhibitors of human caspase-6; 350,000 compounds, 0.53% hits; P55212; inhibition, % at 12.5 µM; AID 686996; purified caspase-6, Z-VEID-R110 cleavage fluorescence;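 active = mean inhibition across replicates at least about 35%, with every replicate also reaching that limit, limit read from the data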;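 also: 0% = median of neutral control wells and 100% = no fluorescence left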
# DNMT1 inh: blocks human DNA methyltransferase DNMT1. P26358. inhibition (reported as % activation of signal), % at 10 µM. 360,000 compounds, 0.83% hits. DNMT1 molecular beacon, Hinp1I cleavage, fluorescence
# HCV NS3 hel inh: inhibitors of Hepatitis C virus NS3 helicase; 290,000 compounds, 0.56% hits; inhibition, % at 10.9 µM; NS3 helicase DNA unwinding, Cy5 molecular beacon fluorescence;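 active = inhibition above the mean of all tested compounds plus 3 SD, set per campaign, cut at about 35% in these data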;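 also: 0% = DMSO wells and 100% = thioflavine S control wells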
#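 System: NS3 helicase fragment of HCV / Schedule: 1 h at 25 °C / Control set: DMSO alone as 0% and 110 µM thioflavine S as 100% / Reagent: Cy5/quencher beacon DNA duplex and ATP to start / Technique: Cy5 fluorescence / Replication: singlicate / Evaluation: % inhibition of end-to-start signal ratio versus controls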
# NS3 hel confirm: confirmation of Hepatitis C virus NS3 helicase inhibitors; NS3 helicase DNA unwinding, Cy5 molecular beacon fluorescence; shares compounds with HCV NS3 hel inh; 1,600 compounds, 31% hits; inhibition, % at 10.9 µM;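 active = inhibition above the mean of all tested compounds plus 3 SD, cutoff set per campaign, cut at about 36% in these data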
# DNA FID counter: displaces DNA intercalator in HCV helicase counter-screen | shares compounds with HCV NS3 hel inh | DNA fluorescent intercalator displacement, fluorescence | inhibition, % at 7.9 µM | 1,600 compounds, 4% hits; in the data active = inhibition above about 37%;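 also: 0% = vehicle and 100% = reference compound; higher means more displacement of ethidium bromide from the DNA hairpin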
# The depositor's hits bear a star; · = no result shown. Rule as the data show it, unless noted: active = inhibition above about 50%; inactive = the rest.
SMILES,NSD2 HMT inh,Casp6 inh,DNMT1 inh,HCV NS3 hel inh,others
O=[N+]([O-])c1ccc(NC(=S)N2CCOCC2)cc1,1,-1,7,-8,
CC(NC(=O)/C=C/c1ccco1)c1nc2ccccc2n1Cc1cccc(Cl)c1 (stereo not drawn),-1,0,-11,36*,NS3 hel confirm=-10;DNA FID counter=-12
COc1ccc(Cn2c(/C=C/c3ccccc3)nc3ccccc32)cc1,-3,·,-9,-12,
Cc1ccc(/C(O)=C2/C(=O)C(=O)N(c3ccccn3)C2c2cccc([N+](=O)[O-])c2)cc1 (stereo not drawn),·,1,3,48*,NS3 hel confirm=28;DNA FID counter=-22
CCN(C(=O)c1cc2c(=O)[nH]c3ccc(C)cc3c2s1)c1ccccc1C,17,-1,18,-5,
O=C(Cc1ccccc1)N[C@H]1CC[C@H](CC(=O)N2CCCCC2)O[C@H]1CO,·,1,·,·,
C=CCn1c(=NC(=O)C2CC2)sc2cc(NC(C)=O)ccc21,·,-3,1,-5,
O=C(COC(=O)c1ccc(S(=O)(=O)NCc2ccco2)cc1)NCc1ccc(F)cc1,-1,7,1,·,
CN(C)c1ccc(/C=C/c2ccc3c4ccccc4ccc3[n+]2-c2ccccc2)cc1,·,38*,40,63*,NS3 hel confirm=91*;DNA FID counter=101*
O=C1CCC2=C(CCCC2=O)N1,-2,0,1,6,
CCOC(=O)/C=C/C(=O)OCc1csc(CC(=O)Nc2ccccc2C)n1,0,-3,-6,38*,NS3 hel confirm=-19;DNA FID counter=-25
O=C(CN1C(=O)C(=O)N(C2CCCC2)C1=O)NCCc1ccc(F)cc1,1,-3,-2,·,
CCCCCCCC(=O)N/N=C/c1ccc([N+](=O)[O-])o1,2,10,8,39*,NS3 hel confirm=-21;DNA FID counter=4
CCOC(=O)CC(=O)CSc1ccc2nnc(-c3ccc(F)cc3)n2n1,1,·,0,38*,NS3 hel confirm=-8;DNA FID counter=-2
CC1=C(C#N)c2nc(N)c(C#N)c(C)c2/C1=C\c1ccc(OCC(=O)O)c(Cl)c1,57*,16,-1,31,
O=C(O)CCCC(=O)N1N=C(c2c(-c3ccccc3)c3cc(Cl)ccc3[nH]c2=O)CC1c1cccs1 (stereo not drawn),1,5,0,25,
Cn1cc(/C=C2\SC(=O)N(c3ccccc3)C2=O)c2ccccc21,-2,·,15,9,
COC(=O)c1ccc(CNC(=O)c2ccc(S(=O)(=O)N3CCCC(C)C3)cc2)cc1 (stereo not drawn),-1,-2,50*,·,
CCOC(=O)C1=C(O)/C(=C/c2ccc(OCC(=O)O)c(OC)c2)SC1=Nc1ccc(OC)cc1,9,11,0,36*,NS3 hel confirm=42*;DNA FID counter=-16
CCCC(=O)Nc1ccc2c(c1)C(=O)N(C)[C@H]1CC[C@@H](CC(=O)NCc3ccccc3Cl)O[C@H]1CO2,·,4,·,·,
O=[N+]([O-])/C(C=Nc1ccccc1O)=C\Nc1ccccc1O,1,0,0,38*,NS3 hel confirm=-9;DNA FID counter=19
CCOC(=O)c1c(S(=O)(=O)NCCc2ccc(OC)c(OC)c2)c(C)n(C)c1C,3,0,0,39*,NS3 hel confirm=-11;DNA FID counter=-20
COc1cc(/C=C2/C(=O)NN(c3cccc(Cl)c3)C2=O)cc(OC)c1O,13,4,-3,46*,NS3 hel confirm=51*;DNA FID counter=14
CCCNC(=O)N1CC2(CCN(C(C)=O)CC2)c2c(n(C)c3cc(OC)ccc23)[C@@H]1CO,·,-2,·,·,
Cc1ccc(S(=O)(=O)N(C)C[C@@H]2OCCCC[C@H](C)Oc3ccc(NC(=O)NC(C)C)cc3C(=O)N([C@H](C)CO)C[C@H]2C)cc1,·,3,·,·,
SMILES,NSD2 HMT inh,Casp6 inh,DNMT1 inh,HCV NS3 hel inh,others
COc1cc(NC(C)=O)c2ncccc2c1NC(C)=O,-2,-4,-1,2,
Cc1ccc(/C(O)=C2/C(=O)C(=O)N(c3ccccn3)C2c2ccc([N+](=O)[O-])cc2)cc1 (stereo not drawn),4,-1,3,36*,NS3 hel confirm=28;DNA FID counter=-21
O=C(Nc1ccc(C(=O)N2CCCC2)cc1)c1ccc2c(c1)OCO2,3,44*,5,1,
Cc1ccc(/C=C/C(=O)NCc2ccco2)o1,13,·,·,7,
COc1ccc(S(=O)(=O)N(C)C[C@@H]2Oc3ccc(NC(=O)Cn4cnnn4)cc3CC(=O)N([C@H](C)CO)C[C@H]2C)cc1,·,2,·,·,
O=C(O)c1cc(-c2cccs2)nn1-c1cccc(Cl)c1,5,3,1,7,
O=C(O)c1cccc2c1C(=O)c1ccccc1C2=O,4,0,0,-5,
N=c1c(S(=O)(=O)c2ccc(Cl)cc2)cc2c(=O)n3ccccc3nc2n1Cc1ccco1,-2,2,21,45*,NS3 hel confirm=70*;DNA FID counter=48*
Cc1ccc(-c2cc(C(=O)O)c3cc(Br)ccc3n2)o1,11,26,22,38*,NS3 hel confirm=79*;DNA FID counter=8
Cc1ccc(S(=O)(=O)Nc2cc(C(=O)O)ccc2N2CCCCC2)cc1,3,6,3,75*,NS3 hel confirm=17;DNA FID counter=-39
Cc1cc2nc3ccc(=[N+](C)C)cc-3sc2cc1N,·,·,57*,58*,NS3 hel confirm=78*;DNA FID counter=107*
O=C(NC1CCCC1)[C@H]1[C@H](CO)[C@H]2Cn3c(ccc(-c4cccnc4)c3=O)[C@@H]1N2CCc1ccccc1,·,2,·,·,
CC(C)NC(=O)N(C)C[C@@H]1Oc2cc(Br)ccc2S(=O)(=O)N([C@@H](C)CO)C[C@@H]1C,·,0,·,·,
CC(/C=C1\SC(=S)N(C(C(=O)O)C(C)C)C1=O)=C\c1ccccc1 (stereo not drawn),·,15,6,36*,NS3 hel confirm=68*;DNA FID counter=27
COc1ccc(NC(=O)c2c[nH]n3c(=O)cc(C4CCN(C(=O)OC(C)(C)C)CC4)nc23)cc1Cl,·,22,-24,36*,NS3 hel confirm=52*;DNA FID counter=-28
Fc1ccc(COc2ccccc2CNc2nn[nH]n2)cc1,-1,1,-2,6,
Cc1ccc(-n2nc(C)c3c2OC(N)=C(C#N)C3c2ccoc2)cc1 (stereo not drawn),5,·,-19,45*,NS3 hel confirm=-18;DNA FID counter=18
CCC(=O)Nc1ccc2c(c1)C(=O)N(C)[C@H]1CC[C@H](CC(=O)NCC3CCCCC3)O[C@@H]1CO2,·,-1,·,·,
CCN(CC)c1ccc2nc3ccccc3[n+](CC)c2c1,29,·,1,57*,NS3 hel confirm=99*;DNA FID counter=51*
Cn1c(=Nc2ccccc2)sc2ccccc21,-2,-2,2,6,
CCOC(=O)c1ccc(N(C(=O)CNC(=O)c2ccco2)C(C(=O)NCC2CCCO2)c2ccc(OC)c(OC)c2)cc1 (stereo not drawn),0,0,2,51*,NS3 hel confirm=-10;DNA FID counter=-53
O=C(N/N=C/c1c(O)ccc2ccccc12)c1ccc(CO)nc1,-2,19,0,39*,NS3 hel confirm=7;DNA FID counter=-1
CN(CC(=O)N1CCc2[nH]c3ccc(F)cc3c2C1)CC1OCCO1,-3,·,·,-5,
C[C@@H]1CN([C@@H](C)CO)C(=O)c2cccc(NC(=O)c3cnccn3)c2O[C@@H]1CN(C)S(=O)(=O)c1cn(C)cn1,·,1,·,·,
O=S(=O)(O)c1cc(O)c2c(O)c(N=Nc3cc(Cl)ccc3O)c(S(=O)(=O)O)cc2c1,·,·,85*,34,
COc1ccc(CNCc2cc3c(cc2[N+](=O)[O-])OCO3)cc1,1,3,-3,40*,NS3 hel confirm=-13;DNA FID counter=11

# From PubChem
